Data published in the EternaBench riboswitch data.

Tested on: MS2 coat protein
Test: apparent Kd, MS2 coat protein; higher = weaker binding; RNA-MaP array
Method in brief: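 Designed RNAs were transcribed on an Illumina sequencing chip from sequenced DNA templates. They were incubated at room temperature with fluorescently labeled MS2 coat protein at 1.5 nM to 3 μM, for 0.8–1.5 h at the lowest to 10–20 min at the highest concentrations, in Tris-HCl pH 7.5 buffer with KCl, MgCl2, BSA, DTT, tRNA and Tween20, with or without input ligand. Apparent Kd is the median of per-cluster binding-curve fits. Designs measured on fewer than 10 clusters were excluded.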

[1] = designed as: ON switch for flavin mononucleotide, no ligand
[2] = ligand present: flavin mononucleotide, designed as: ON switch for flavin mononucleotide
[3] = designed as: OFF switch for flavin mononucleotide, no ligand
[4] = ligand present: flavin mononucleotide, designed as: OFF switch for flavin mononucleotide
[5] = designed as: OFF switch for theophylline, no ligand
[6] = ligand present: theophylline, designed as: OFF switch for theophylline

Sequence	apparent Kd [1]	apparent Kd [2]	apparent Kd [3]	apparent Kd [4]	other results
AUUACAAGCACAGGAUAUAACAGUUGGUUCACAUGAGGAUCACCCAUGUAGCAUUGGGAAGUAGCUUAGAAGGGUGAGGUGGUU	183 nM	107 nM			
AUUAGACAAGGAUAUACAAGUCGUAUCGGCGCUGGGUGUAUACAUGAGGAUCACCCAUGUAGAAGGUGUGCUAU			101 nM	190 nM	
AUUCAUUGAAACAUGAGGAUCACCCAUGUACACUGGCACUUACAGGAUAUUGAAUAUGGAAGUCGCAAGAAGGGUAACGUGAUC	112 nM	57 nM			
AUUUCAUGUGUAGGAUAUCGCAUUCAGAACUAGCCAUCCACAUGAGGAUCACCCAUGUGUGCGGGCGAGAAGGACACGAGGGCA	9.72 nM	7.55 nM			
CAAACCAACUAGUAAAACAACAUGAGGAUCACCCAUGUAAGAGAGGAUAUUGAAAUCGAAAGCAACAAGAAGGCUCACCAUGUA	19.5 nM	15.8 nM			
CAACUGGCAGAGGAUACCAGAUCAUUUAGAAACAUGAGGAUCACCCAUGUCGUAAGGAUAAUCCCUUGGCAGCCUAUCCGCCUCG					apparent Kd (designed as: ON switch for theophylline, no ligand): 13.2 nM; apparent Kd (ligand present: theophylline, designed as: ON switch for theophylline): 10.8 nM
CAAGCACCAACCGAUACCAGCUUAGUAGUAUGCUCAUUAAACAUGAGGAUCACCCAUGUGAGCCCUUGGCAGCGGAUUUCCCUGC					apparent Kd [5]: 13.3 nM; apparent Kd [6]: 20.7 nM
CACGAGAACACUCAGGAUAUGACAAACAAGACAUGAGGAUCACCCAUGUGAAAUUACGGGUGCAAACAGAAGGGAGAAACUUACAC	48.6 nM	47.5 nM			
CACGAUACUACAGGAUAUGCCGGUUACCAAUCUGCAGAAGGGUAGAUUAGUCUAACAUGAGGAUCACCCAUGUACCUCUCAUGU			208 nM	248 nM	
CAGACCCGGCGGGAGGAUAUACGAGAGAACACAUGAGGAUCACCCAUGUUGCACUAAACAGCGUGGUAGAAGGCCCAUCAUCUGUA	56.8 nM	11.9 nM			
CAUGCUUGCGAGGAUAUAAGGUUCUCCCUGUUCUUAGAAGGCGCAACAUGAGGAUCACCCAUGUUCCUACCGAA			43 nM	283 nM	
CAUGGGCUAAGACAUUAUUCGUAUUUUGAUACCAGAAAAUUGGCGUUCCCUUGGCAGCAAUAUACAUGAGGAUCACCCAUGUCCC					apparent Kd [5]: 80.6 nM; apparent Kd [6]: 93.8 nM
CAUGUACUAGGAUAUACAAUCACUCGUCAGGCAGCGUUAACACAUGAGGAUCACCCAUGUAGAAGGAGUUUAAA			8.74 nM	8.2 nM	
CAUGUCAAAGACAUGAGGAUCACCCAUGUAAUCCAAGACGCAAGAAGGGCGUGUUGAACUAACACGCAGGAUAUUGACCCUGUU			57.5 nM	73.4 nM	
CAUUGGGUCAGUUCGACAUGAGGAUCACCCAUGUAGUUAACGAGAAGGAGUACCAGCCUAAGUGACUAGGAUAUCGAUAAGUGG			37.3 nM	38.7 nM	
CCAAUAUCUAUAGGAUAUCAAUGACCAAACUGAACAUGAGGAUCACCCAUGUAGUGAGUGACUUAUGAGAAGGAUAGACGUACC	104 nM	22.9 nM			
CCAUGACAUGAGGAUCACCCAUGUGGGUGCAGACAAGGAUAUAGUAAGAAUAGGAUAGAUCUAGAAGGUGUCAUUA	528 nM	282 nM			
CCAUGCGAUAUAGUGAUACAUGAGGAUCACCCAUGUAAAGUGAGAAGGCCAAAUUAAUACUAAGUGGAGGAUAUCAUCGUGAGC	53 nM	20.7 nM			
CCCAAGCCAGCUGAUACCAGUGACGUGGUCAGAAUGUGCGACAUGAGGAUCACCCAUGUACACCCUUGGCAGCAGUAGAACGGUU					apparent Kd [5]: 14.4 nM; apparent Kd [6]: 51.7 nM
CCCGUAAAGGCGGCCGCCACUGUAUGACAUGAGGAUCACCCAUGUAGGGAAAAUGCGAUGGUCGUCAGGACCGGGCCUCUGGCAU					apparent Kd (designed as: OFF switch for tryptophan, no ligand): 23.1 nM; apparent Kd (ligand present: tryptophan, designed as: OFF switch for tryptophan): 23.8 nM
CCGACUCGCGUAGAGGAUAUGUAAUAAAAUACAUGAGGAUCACCCAUGUGAGACCGGGUGUCUCCACAGAAGGCUAUCGUGUCGUA	133 nM				
CCGCAUAUGUGCCCAAUAUAACAUGAGGAUCACCCAUGUGGUAGAAGGAAUGCUCACGGCUCUCAUUAGGAUAUACCAGACUAU	18.2 nM	17.5 nM			
CCGUAUCCGUAGGAUAUCGACACGAGUCACGUGCGAGAAGGACGGACAUGAGGAUCACCCAUGUAUGCUUCGUG			22.6 nM	48.4 nM	
